# Screens (PubChem BioAssay)
# HDAC3 inh – human HDAC3 inhibition; O15379; recombinant HDAC3, fluorogenic peptide/trypsin coupled, fluorescence; inhibition, % at 8.3 µM; actives 0.15% (n = 320,000); in the data active = inhibition above about 26%, passing the limit was not always enough; inconclusive = no clear call, values can overlap the other calls
# FAS-TE inh – FAS thioesterase (human) inhibition | P49327 | recombinant FAS-TE, OMFH fluorogenic substrate, fluorescence endpoint | inhibition, % at 15 µM | actives 0.67% (n = 360,000);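 active = compounds whose normalised, plate-corrected inhibition of enzyme fluorescence in the single-dose primary screen is 50% or more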;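 also: 0% = DMSO with enzyme and 100% = substrate without enzyme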
# ALR inh – inhibitors of human sulfhydryl oxidase ALR; purified ALR, DTT oxidation, H2O2 HRP-luminol luminescence; P55789; AID 485317; inhibition, % (test concentration not listed); actives 3.8% (n = 290,000);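 active = mean replicate inhibition above about 79%, with every replicate also reaching it, limit read from the data; inconclusive = only one of the two criteria met; inactive = mean below limit and not every replicate reaching it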
# PfM18AAP inh – PfM18AAP enzyme inhibition; recombinant PfM18AAP, H-Glu-NHMec fluorogenic cleavage; inhibition, % at 7.35 µM; actives 1.2% (n = 290,000); AID 1822;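 active = inhibition above the campaign mean inhibition over all tested compounds plus 3 SD, cut at about 28% in these data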;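 also: 0% = plate median of test compound wells and 100% = 2 mM ZnCl2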
# UCH37 inh – human UCH37 deubiquitinating enzyme inhibition; inhibition, % (test concentration not listed); actives 0.33% (n = 330,000); purified proteasome/UCH37, Ub-AMC cleavage fluorescence;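 active = mean inhibition over replicate wells above about 20%, limit read from the data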;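 also: 0% = compound-free wells with enzyme and 100% = wells lacking proteasome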
#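 System: Proteasome-associated human UCH37 deubiquitinase; Input: 0.15 nM proteasome in added enzyme buffer; Also added: Ub-AMC substrate from 1 µM stock; Incubation: 30 min compound-proteasome preincubation then 25 min substrate reaction, room temperature; Detection: fluorescence, ex 355 nm, em 460 nm; Read-out: % inhibition of Ub-AMC cleavage fluorescence; Benchmarks: no-proteasome and no-compound wells.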
# Rtt109 Vps75 – inhibitors of Candida albicans Rtt109/Vps75 histone acetyltransferase; Q5AAJ8; purified Rtt109/Vps75, ThioGlo CoA-SH fluorescence, 4 h; inhibition, % at 34.9 µM; actives 0.16% (n = 330,000);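 active = inhibition of at least 50% in every replicate; inconclusive = best replicate reaches 50% inhibition but some replicates fall short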
# An asterisk follows results filed as active; i = inactive; ? = inconclusive; nt = no result given. Only some compounds are listed: those with a hit (about 4.6% of all), similar ones and a draw of the others.
SMILES,HDAC3 inh,FAS-TE inh,ALR inh,PfM18AAP inh,UCH37 inh,Rtt109 Vps75
N#CC1=C(N)Oc2n[nH]c(-c3ccc(F)cc3)c2C1c1cccnc1 (centres undefined),nt,-9,nt,7,nt,7
COc1ccc(NC(=O)CSc2nc3[nH]c(=O)cc(O)c3s2)cc1OC,-2,-4,99*,nt,5,4
Oc1ccc(C=Nc2ccccc2-c2nc3ccccc3[nH]2)c(O)c1,-143,-11,82*,12,i,8
COc1nc(Nc2ccc(O)cc2)nc(OC(C(F)(F)F)C(F)(F)F)n1,14,5,99*,1,8,8
O=C(C(=O)c1ccc(O)c(O)c1)c1ccc(O)c(O)c1,nt,-10,nt,nt,24*,-3
CC(C)Oc1ccc(CSC(=N)N)cc1,1,-13,98*,-3,4,1
CS(=O)(=O)c1nc(-c2ccc(F)cc2)cc(C(F)(F)F)n1,nt,24,nt,-5,3,17
Fc1ccc(Nc2nc(N3CCOCC3)c3ccccc3n2)cc1,5,4,93*,nt,-3,6
COc1ccc(C=NNC(=O)c2ccncc2)cc1COc1ccc(NC(C)=O)cc1,nt,nt,nt,nt,8,nt
CCN(CC)c1ccc(NC(=O)c2ccc(Br)o2)c(C)c1,4,0,99*,14,3,3
CN(C)C=Nc1cc(=O)n(C)c(=O)n1Cc1ccccc1,nt,nt,nt,nt,2,nt
Nc1cc(C(=O)O)c(N)c2c1C(=O)c1ccccc1C2=O,2,-12,99*,7,15,7
S=c1[nH]ncn1N=Cc1cccs1,nt,nt,nt,nt,4,nt
Cc1noc(C)c1CSCC(=O)Nc1nc2ccc(S(C)(=O)=O)cc2s1,3,-4,97*,nt,3,3
Cc1cc(=O)n2nc(N3CCC(C(=O)N4CCN(Cc5ccccc5)CC4)CC3)sc2n1,-1,-7,-5,5,24*,5
CCN(Cc1ccccc1)c1ccc(/C=N/N2CCOCC2)cc1,6,6,98*,-4,nt,7
Cc1nc2c(C)cccc2cc1C(=O)N/N=C/c1cccc([N+](=O)[O-])c1,2,16,98*,5,nt,-13
CCN1CCCC1CNC(=O)CSCc1nc(-c2ccccc2C)oc1C (centres undefined),-8,-11,100*,0,1,0
CCCN(CCC)C(=S)NC(=O)c1ccc(-c2ccccc2)cc1,-4,22,99*,1,2,9
OCc1ccc(-c2nn(Cc3ccccc3)c3ccccc23)o1,-35,1,92*,nt,-9,0
S=c1[nH]nc(-c2ccco2)n1C1CCCCC1,3,-8,95*,14,-2,-29
CN(C)c1nc(NN=Cc2ccccc2O)nc(Nc2ccc(F)cc2)n1,nt,nt,nt,nt,6,nt
CN=C1S/C(=C\c2ccc(O)c(Br)c2)C(=O)N1C,1,-2,96*,4,4,2
O=C(CCc1nc(-c2ccccc2F)no1)Nc1ccc(Oc2ccccc2)cc1,27*,25,-12,0,5,-1
Oc1c(C=Nc2ncn[nH]2)ccc2ccccc12,nt,nt,nt,nt,7,nt
SMILES,HDAC3 inh,FAS-TE inh,ALR inh,PfM18AAP inh,UCH37 inh,Rtt109 Vps75
CCOC(=O)c1ccc2c(c1)n(CC)c(C)[n+]2CC,-2,-7,nt,-14,1,2
Cc1ccccc1-c1nc(CS(=O)CC(=O)NCCN2CCN(Cc3ccccc3)CC2)c(C)o1 (centres undefined),3,-3,99*,-1,4,3
CC(CC(=O)Nc1ccccc1C)=NNC(=O)Cc1csc(N)n1,nt,nt,nt,nt,0,nt
Cc1ccc(-n2[nH]c(C)c(C=NNc3ccc([N+](=O)[O-])cc3[N+](=O)[O-])c2=O)cc1C,nt,nt,nt,nt,6,nt
Cc1ccc2occ(C=NNC(=O)c3ccc(Cl)cc3)c(=O)c2c1,nt,nt,nt,nt,0,nt
CC(=NNC(=S)Nc1cccc(C)c1)c1ccco1,nt,nt,nt,nt,6,nt
COc1ccc(C=NNC(=O)c2ccc3c(c2)OCO3)cc1,nt,nt,nt,nt,-42,nt
O=C(NCC(c1cccnc1)N1CCN(c2ccccc2)CC1)OCc1ccccc1 (centres undefined),8,-2,76*,4,0,-7
Brc1ccc2c(c1)OCCOCCOc1cc(Br)ccc1OCCOCCOCCO2,-1,32,-9,0,4,0
CC(=NNC(=O)c1sccc1-n1cccc1)c1cccs1,nt,nt,nt,nt,-12,nt
NC(=S)NN=C1CC(n2nnnc2-c2ccccc2)C2COC1O2 (centres undefined),nt,nt,nt,nt,3,nt
O=C(CSc1nnc(-c2ccccc2)c2ccccc12)NCC1CCCO1 (centres undefined),2,-1,4,0,6,-39
COc1cccc(C2c3[nH]c4ccccc4c3C[C@H]3C(=O)N(c4ccccc4C(=O)N4CCC(C(=O)O)CC4)C(=O)N23)c1 (some centres undefined),7,-3,98*,1,2,7
CON=Cc1ccc(N2CCN(C(=O)c3ccc(Cl)cc3Cl)CC2)c([N+](=O)[O-])c1,nt,nt,nt,nt,4,nt
COc1ccc2ccccc2c1C1CC(=O)N2CN(C)CSC2=C1C#N (centres undefined),10,0,-107,26,6,13
COc1ccc(N2CCN(C(=O)CCNS(=O)(=O)c3cc(Br)cnc3N)CC2)cc1,-3,-2,71,8,-1,-4
CC(CC(=O)NCc1ccco1)=NNC(=O)Cc1cccc2ccccc12,nt,nt,nt,nt,-5,nt
COc1ccc2c(c1)CC(C(=O)Nc1ccc(Cl)cc1)C(=NO)O2 (centres undefined),nt,nt,nt,nt,5,nt
Cc1ccc(OCC(=O)NN=Cc2ccc(O)cc2)c([N+](=O)[O-])c1,nt,nt,nt,nt,2,nt
O=C(O)c1ccc2nc(-c3ccccc3)sc2c1,-2,-8,nt,3,4,2
CCCCC1S/C(=N/N=Cc2cccs2)NC1=O (centres undefined),nt,nt,nt,nt,8,nt
Cc1nnc2sc(SCc3ccccc3Cl)nn2c1=O,7,-5,96*,3,2,-5
Cc1ccn2c(NC3CCCC3)c(-c3ccsc3)nc2c1,-6,3,89*,4,-31,0
COc1cc(CNn2c(C)n[nH]c2=S)cc(Cl)c1OCc1ccc(F)cc1,2,3,-6,-8,5,5
N#C/C(=C(/O)c1ccco1)c1nc2ccccc2s1,-8,-1,56,8,20*,-2
SMILES,HDAC3 inh,FAS-TE inh,ALR inh,PfM18AAP inh,UCH37 inh,Rtt109 Vps75
O=C(Nn1cnnc1)c1ccc(Cl)cc1[N+](=O)[O-],-2,-4,nt,25,0,-9
CCn1nc(C)c(C=NNC(=O)c2cccc(OC)c2)c1C,nt,nt,nt,nt,0,nt
CN(C)CCCN1c2ccccc2CCc2ccc(Cl)cc21,2,-8,67,4,1,14
COc1cc(C=NN(c2ccccc2)c2ccccc2)ccc1O,nt,nt,nt,nt,2,nt
COC(=O)c1sc(-c2cccs2)cc1NC(=O)/C=C/C(=O)O,4,-1,98*,4,nt,9
Cc1cc2n(n1)SC(Nc1ccccc1)N2 (centres undefined),0,-7,9,17,-4,2
Oc1ccc(-c2cnns2)c(O)c1,10,-5,99*,99*,2,-3
